GPR7 antag = GPR7 receptor antagonists, primary screen, cell-based, fluorescence, single concentration; 290,000 tested, 1.1% active; GPR7-expressing cells, fluorescence antagonist assay; Neuropeptides B/W receptor type 1 (Homo sapiens), P48145; inhibition, % at 4.4 µM; AID 1861, 2009; in the data active means inhibition above about 16%, passing the limit was not always enough;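 further: cells stimulated with the agonist NPW; 0% = agonist with vehicle and 100% = vehicle without agonist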
Target sequence (P48145 whole entry, looked up): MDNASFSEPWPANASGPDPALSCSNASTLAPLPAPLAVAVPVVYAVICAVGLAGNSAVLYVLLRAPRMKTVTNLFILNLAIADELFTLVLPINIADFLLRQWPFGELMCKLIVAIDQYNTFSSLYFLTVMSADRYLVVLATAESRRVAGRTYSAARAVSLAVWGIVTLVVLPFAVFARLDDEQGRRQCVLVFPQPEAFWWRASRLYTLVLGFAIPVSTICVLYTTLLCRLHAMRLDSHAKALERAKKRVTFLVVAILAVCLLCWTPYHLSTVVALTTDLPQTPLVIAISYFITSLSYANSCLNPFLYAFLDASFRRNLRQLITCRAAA
DAGLB inh = DAGLB lipase inhibitors, primary screen, biochemical, fluorescence, HTS. Diacylglycerol lipase-beta (Homo sapiens), Q8NCG7. HEK293T DAGLB membrane lysate, EnzChek fluorogenic substrate. inhibition, % at 5.17 µM. 340,000 tested, 0.059% active. AID 504411, 2011; in the data active means inhibition above about 34%;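 further: 0% = enzyme with vehicle and 100% = wells lacking enzyme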
TAAR1 ag = human TAAR1 agonists, primary screen, Fluo-8 calcium fluorescence, CHO RD-HGA16 cells | Trace amine-associated receptor 1 (Homo sapiens), Q96RJ0 | vehicle wells 0%, saturating PEA agonist 100% | activation, % at 3 µM | 360,000 tested, 0.99% active | AID 624467, 2012;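 active means activation above the mean activation of all test compounds in the run plus 3 SD, cut at about 38% in these data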
Target sequence (Q96RJ0 whole entry, looked up): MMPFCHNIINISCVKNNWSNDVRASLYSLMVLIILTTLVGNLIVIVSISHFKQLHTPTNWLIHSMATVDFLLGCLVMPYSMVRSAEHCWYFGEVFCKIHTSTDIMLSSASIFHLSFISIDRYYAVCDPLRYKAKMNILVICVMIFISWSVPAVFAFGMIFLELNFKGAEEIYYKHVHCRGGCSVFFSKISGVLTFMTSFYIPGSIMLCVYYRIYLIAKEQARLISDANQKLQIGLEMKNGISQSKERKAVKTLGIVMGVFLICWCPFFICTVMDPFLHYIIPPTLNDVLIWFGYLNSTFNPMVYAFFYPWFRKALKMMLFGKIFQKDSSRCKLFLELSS
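System: CHO-derived RD-HGA16 cells with stable Gα16 and human TAAR1 / Times: 17-24 h plating, Fluo-8 75 min 37 °C, 30 min RT / Technique: calcium-sensitive Fluo-8 signal, excitation 470-495, emission 515-575 nm / Measure: % activation relative to PEA EC100 response / Benchmarks: DMSO and PEA EC100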
MPTP block = mitochondrial permeability transition pore inhibitors, primary screen, biochemical, isolated mouse mitochondria, absorbance. Ca2+ swelling absorbance, 30 min. inhibition, % at 10 µM. 360,000 tested, 1.4% active. AID 602449, 2012;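 active means inhibition of 50% or more, scaled per plate between neutral and stimulator controls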;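 further: 0% = DMSO wells given calcium and 100% = 1 mM EGTA wells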
TAAR1 antagonist = human TAAR1 antagonists, primary screen, Fluo-8 calcium fluorescence, CHO RD-HGA16 cells; inhibition, % at 3 µM; 360,000 tested, 1.5% active; antagonist; Trace amine-associated receptor 1 (Homo sapiens), Q96RJ0;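 active means inhibition above a per-plate cutoff, the mean inhibition of test compounds on that plate plus 3 SD, cut at about 49% in these data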;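 further: 0% = DMSO plus EC80 beta-PEA response and 100% = DMSO alone without agonist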
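Test system: CHO RD-HGA16 cells bearing hTAAR1 | Reagent: β-PEA, EC80 | Compound dosing: 3 µM, single point | Schedule: Dye loading 75 min at 37 °C, then 30 min room temperature | Signal: Calcium fluorescence with Fluo-8 | Evaluation: Percent inhibition of PEA-evoked calcium signal, max/basal emission ratio | Control set: DMSO-only wells and EC80 β-PEA-stimulated wells | Repeats: Singlicate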
Rh123 counter = fluorescence retest of MPTP screen hits in isolated mitochondria, single concentration; membrane potential, Rhodamine 123 fluorescence; shares compounds with MPTP block; 5,000 tested, 78% active; inhibition, % at 10 µM; in the data active means inhibition above about 22%;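 further: 0% = DMSO vehicle and 100% = positive control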
MPTP abs DR = mitochondrial permeability transition pore inhibitors, dose response, biochemical, absorbance, uHTS hits. shares compounds with MPTP block. isolated mitochondria swelling. IC50, µM. 780 tested, 58% active. AID 651561, 2012; in the data active means IC50 below about 20 µM
MPTP counter DR = fluorescent counter-screen in isolated mitochondria, dose response, counter-screen for MPTP inhibitor project, biochemical, fluorescence, uHTS hits | 780 tested, 49% active | isolated mitochondria counterscreen, fluorescence read-out | IC50, µM | AID 651564, 2012 | shares compounds with MPTP block; in the data active means IC50 below about 80 µM
* = called active by the depositor; . = no result given. Compounds with a hit are over-represented: about 4% of the library has one in this group of screens.

SMILES | GPR7 antag | DAGLB inh | TAAR1 ag | MPTP block | TAAR1 antagonist | Rh123 counter | others
Cc1cc(C)c(NC(=O)COC(=O)c2ccc([N+](=O)[O-])s2)c(C)c1 | 3.3 | -2.0 | 3.1 | 0.7 | -14.8 | .
CCn1c(N2CCN(S(=O)(=O)c3ccc(F)cc3)CC2)nc2ccccc21 | -0.1 | -2.7 | 10.8 | 0.3 | 22.7 | .
CC1(C(=O)Nc2nccs2)CCN1C(=O)CC(c1ccccc1)c1ccccc1 (stereo unspecified) | . | . | -2.8 | 0.2 | -21.2 | .
COc1ccc2cc1Oc1ccc(cc1)CC1c3c(cc(OC)c4c3Oc3cc5c(cc3O4)CCNC5C2)CCN1C (stereo unspecified) | 7.4 | -2.3 | . | 77.6* | . | -16.8
CCCCOc1ccc(CONS(=O)(=O)c2ccc(NC(C)=O)cc2)cc1Cl | 10.8 | -0.2 | 19.8 | 94.5* | 8.6 | 73.5*
Cc1ccc(NC(=O)N2CC(C)OC(C)C2)cc1[N+](=O)[O-] (stereo unspecified) | . | . | 12.4 | . | 9.4 | .
CC(C)(C)S(=O)N1Cc2cc(C(=O)N3CCc4ccccc4C3)nc(-c3cccc(-c4cccnc4)c3)c2[C@@H]1CCO (stereo partly specified) | . | . | 2.2 | -0.4 | 25.5 | .
CC(=O)C1=CCC(c2ccc(Cl)cc2)N(S(=O)(=O)c2ccc(C)cc2)C1 (stereo unspecified) | . | . | 1.5 | -0.7 | 14.2 | .
CCNC(=O)N(C)[C@H]1C[C@H]2c3[nH]c4c(-c5ccc6c(c5)OCO6)cccc4c3CCN2C(=O)[C@H]1[C@H](C)O | . | . | 7.2 | . | 4.1 | .
COC(=O)C[C@H]1C[C@H]2c3cc(NC(=O)Nc4ccc(C(F)(F)F)cc4)ccc3O[C@H]2[C@@H](CO)O1 | . | -3.0 | 7.4 | 32.7 | 37.6 | .
O=C(NNC(=S)Nc1ccc(Cl)cc1)c1ccccc1OC(F)F | -4.8 | 4.1 | 8.9 | 72.7* | 11.1 | 85.6*
Cc1ccc(/C=C/C(=O)Nc2ccc([N+](=O)[O-])cc2)o1 | 7.7 | -2.4 | 2.8 | 88.8* | -30.5 | 75.1*
Cc1cccc(-c2cnc(C(O)Cc3ccccc3)[nH]2)c1 (stereo unspecified) | . | . | 3.1 | 0.9 | -15.6 | .
N#Cc1ccccc1NC(=O)C1SC(=Nc2ccccc2)C(C(=O)Nc2ccc(Cl)cc2)=C1N (stereo unspecified) | -7.8 | -4.4 | 2.7 | 61.7* | -13.8 | 65.0*
FC(F)(F)c1cnc(N2CCCN(C(=S)Nc3ccccc3)CC2)c(Cl)c1 | 14.7 | -10.5 | 5.3 | 70.0* | 9.4 | 50.5*
Cc1cccc(C)c1NC(=O)COC(=O)c1cc(S(=O)(=O)Nc2ccc(Cl)cc2)ccc1O | . | 5.8 | 12.4 | 0.5 | -12.4 | .
COc1ccc(NC(=O)c2c(F)cccc2Cl)cc1S(=O)(=O)N1CCOCC1 | . | -1.4 | 2.4 | 0.1 | -3.8 | .
COC(=O)C1=C(C(=O)c2ccccc2)C(c2cccs2)n2nnnc2N1 (stereo unspecified) | -15.7 | 1.4 | 2.8 | -3.9 | -17.8 | .
COc1ccc(NC(=O)COC(=O)C2COc3ccccc3O2)cc1OC (stereo unspecified) | . | 0.1 | 6.2 | 0.5 | -2.4 | .
O=C(Nc1ccc(F)c(Cl)c1)Nc1ccc(Cl)cn1 | 1.6 | 1.6 | 7.0 | 87.4* | 28.3 | 96.3*
COc1ccc(CNC(=S)Nc2ccc(Br)cc2)cc1 | -11.4 | -1.3 | 9.7 | 87.8* | 18.6 | 91.8*
COc1cc(C(=O)OCC(=O)Nc2sccc2C(N)=O)cc(OC)c1OC | -2.5 | 1.1 | 22.2 | 1.4 | 36.9 | .
CC(Oc1ccc(Cl)cc1Cl)C(=O)Nc1ccc2oc(-c3ccncc3)nc2c1 (stereo unspecified) | -18.5 | -4.4 | 7.2 | 74.1* | -16.8 | 82.8*
CCCNC(=O)C[C@@H]1CC[C@H]2NC[C@H](O)COC[C@@H]2O1 | . | . | 6.9 | 1.8 | -13.2 | .
C/C(=N\Nc1cccc(Cl)c1)c1ccncc1 | -10.3 | -2.8 | -1.1 | -2.7 | 9.0 | .
SMILES | GPR7 antag | DAGLB inh | TAAR1 ag | MPTP block | TAAR1 antagonist | Rh123 counter | others
CN(C)S(=O)(=O)c1cccc(NC(=S)N/N=C/c2cc(Br)ccc2O)c1 | 16.6 | 15.4 | 12.8 | 99.6* | 29.7 | 38.1*
CC(C)COc1ccc(S(=O)(=O)NNC(=O)c2cc3ccccc3o2)cc1 | -5.2 | 1.0 | 4.0 | 60.3* | 5.6 | 49.9*
O=C(CCn1ccc2cc(S(=O)(=O)N3CCCC3)ccc21)NCCc1ccccc1 | 1.8 | 1.1 | 6.7 | -0.3 | -6.1 | .
O=C(COC(=O)c1cc(S(=O)(=O)Nc2ccccc2Cl)ccc1O)Nc1nc2ccccc2s1 | 0.1 | 5.4 | 2.7 | 90.4* | 13.2 | 77.7*
COC(=O)c1cc(=O)nc(NN=C2c3ccccc3-c3ccccc32)s1 | . | . | 0.0 | 57.8* | 12.9 | 51.0*
CCOC(=O)c1sc(NC(=O)c2ccncc2)c(C#N)c1C | -3.0 | -0.3 | 9.7 | 96.8* | -9.8 | 86.6*
O=C(NCc1ccc(F)cc1)C(c1ccco1)N(C(=O)c1csnn1)c1ccccc1 (stereo unspecified) | -9.8 | 0.0 | 3.8 | -1.1 | 13.4 | .
CC(C)COc1ccc(-c2nnc(-c3ccncc3)o2)cc1 | -6.0 | -5.1 | 2.4 | 59.2* | -1.1 | 50.9*
O=C(NNC(=O)c1ccccc1O)c1ccc(Cl)c(S(=O)(=O)N2CCc3ccccc32)c1 | . | 9.8 | 6.9 | 106.6* | 43.5 | 76.2*
COC(=O)C(C(=O)OC)c1ccccc1CNS(=O)(=O)c1ccc(C)cc1 | . | . | 1.0 | -0.6 | -18.1 | .
O=C(NCCN1C(=O)S/C(=C\c2ccc(Cl)cc2)C1=O)c1ccc(F)c(S(=O)(=O)N2CCOCC2)c1 | -0.7 | 1.0 | 3.5 | 1.1 | -6.3 | .
COc1cccc(NC(=O)Nc2ccc(C)c(Cl)c2)c1 | 17.9 | -2.7 | 15.0 | 80.2* | 21.8 | 89.5*
Cc1ccc(-n2c(C)cc(/C=N/NC(=O)CC3(C)OCCO3)c2C)cc1 | 4.5 | 2.3 | 9.2 | -2.4 | 3.6 | .
CC(Oc1ccc(Cl)cc1)C(=O)Nc1cccc(S(=O)(=O)N2CCCC2)c1 (stereo unspecified) | . | -6.1 | 7.5 | -1.9 | -15.3 | .
CC1(C)CC2CC(C)(CN2S(=O)(=O)c2ccc(F)cc2F)C1 (stereo unspecified) | . | -9.4 | 0.0 | -0.4 | -9.6 | .
O=S(=O)(CS(=O)(=O)c1ccccc1Br)c1ccccc1Br | . | . | 1.0 | . | -2.5 | .
CC1CN(C(=O)c2cc(-c3ccc(Cl)s3)nc3ccccc23)CC(C)O1 (stereo unspecified) | . | -3.2 | -1.1 | -1.6 | 10.8 | .
COc1ccc(OCC(=O)N2CCN(c3nnc(-c4ccc(C)cc4)c4ccccc34)CC2)cc1 | -7.2 | 1.2 | 0.2 | 60.5* | 14.8 | 15.2 | MPTP abs DR=19.7*;MPTP counter DR=21.7*
COc1ccc(NC(=O)Nc2ccccc2SC)cc1 | -7.1 | -4.3 | 0.6 | 2.0 | -4.1 | .
